# Assay outcomes (PubChem BioAssay)
# A selection: hits, their analogues and other compounds. The true share with any hit is near 2.5%.
# SIRT5 block = sirtuin-5 (human) deacylase inhibition | Q9NXA8 | inhibition, % at 15 µM | AID 652115 | actives 1.1% (n = 330,000) | Purified SirT5, succinyl-peptide AMC, trypsin-coupled fluorescence; in the data active = inhibition above about 15%
# miR-122 sensor = miR-122 inhibition in Huh7 cells; Huh7 miR-122 Renilla luciferase sensor, 48 h; neutral wells = 0, positive control = 100; activation (reporter increase), % at 12.5 µM; actives 0.3% (n = 340,000); AID 602342;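 active = mean replicate activation score at least 90 and every replicate individually at or above 90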;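 note: higher luciferase means less miR-122 activity so hits act as miR-122 inhibitors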
# FGF22 binding = shifts melting point of recombinant human FGF22; Q9HCT0; activity (Tm shift, normalised), % at 9.99 µM; recombinant FGF22 thermal shift, SYPRO orange fluorescence; percent of sucrose octasulfate shift, DMSO zero; actives 1.5% (n = 340,000);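 active = mean Tm shift, scaled 0 neutral to 100 positive control, at about 1.3% or above, every replicate too, limit read from the data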
# S100A4 inh HTS = inhibitors of human S100A4 binding to myosin IIA peptide; S100A4/TAMRA-MyoIIA peptide fluorescence polarization; inhibition, % at 10.7 µM; actives 0.14% (n = 360,000); AID 652163;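 active = mean inhibition of at least 70% across replicates, with every replicate also reaching that level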
#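 Assay system: human S100A4 monomer with TAMRA-labelled myosin IIA peptide / Buffer or medium: Calcium-containing HEPES buffer, pH 7.2 / Reagent: TAMRA-labelled myosin IIA heavy-chain peptide probe, 5 nM / Compound: one dose per compound / Timing: polarization read 5 min after assay mix addition, stable 5–60 min / Benchmarks: neutral control DMSO, positive control TFP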
# E-selectin induc = E-selectin induction on HUVECs; P16581; HUVEC E-selectin immunofluorescence imaging; normalized: neutral wells 0, TNF-alpha wells 100; activation, % at 7.58 µM; actives 0.37% (n = 260,000); AID 686992;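 active = mean E-selectin-positive cell signal at least 10% of the positive control, reached in at least 60% of replicates, without over 20% cell loss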
# Target sequence (P16581 whole entry, looked up): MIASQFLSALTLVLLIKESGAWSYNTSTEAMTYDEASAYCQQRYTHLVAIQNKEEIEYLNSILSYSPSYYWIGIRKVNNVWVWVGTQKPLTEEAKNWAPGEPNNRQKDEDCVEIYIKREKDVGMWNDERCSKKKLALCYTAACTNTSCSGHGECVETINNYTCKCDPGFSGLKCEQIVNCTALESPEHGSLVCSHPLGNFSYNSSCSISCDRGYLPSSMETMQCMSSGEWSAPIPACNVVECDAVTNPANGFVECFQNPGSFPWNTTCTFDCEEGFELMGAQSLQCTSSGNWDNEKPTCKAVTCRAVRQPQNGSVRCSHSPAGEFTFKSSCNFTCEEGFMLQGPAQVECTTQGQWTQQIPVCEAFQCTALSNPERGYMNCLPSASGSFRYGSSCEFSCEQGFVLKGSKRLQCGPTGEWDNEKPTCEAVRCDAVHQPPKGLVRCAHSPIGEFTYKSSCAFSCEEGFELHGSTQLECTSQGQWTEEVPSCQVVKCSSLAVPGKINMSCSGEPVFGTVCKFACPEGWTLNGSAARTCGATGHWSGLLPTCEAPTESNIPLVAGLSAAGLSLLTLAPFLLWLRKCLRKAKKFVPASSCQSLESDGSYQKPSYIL
#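 material = human umbilical vein endothelial cells (HUVEC), E-selectin induction | quantity = 3,000 cells/well | medium = EGM-2 growth medium on 0.1% gelatin-coated wells | technique = immunofluorescence imaging | read-out basis = % PE-positive cells | control set = TNF-alpha positive control, DMSO neutral control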
# Starred values were filed as active, the others as inactive; . = not tested or not shown; [ ] = another dose, or the depositor's remark.
SMILES,SIRT5 block,miR-122 sensor,FGF22 binding,S100A4 inh HTS,E-selectin induc
CCNC(=O)C[C@H]1CC[C@@H]2[C@@H](COc3ccc(NC(C)=O)cc3C(=O)N2C)O1,-1,25[16.7 µM],0,2,0
COc1ccc2nc(C)cc(NCCN3CCOCC3)c2c1,0,0,0,3,0
COc1ccc2c3c(n(C)c2c1)[C@@H](CO)N(C(C)=O)CC31CN(C(=O)c2cnccn2)C1,-5,.,0,8,0
Cc1ccc(C(=O)OCc2c(C)noc2C)cc1NC(=O)c1ccco1,-5,6,44*,2,-1
O=[N+]([O-])c1ccc(N2CCN(c3ccc([N+](=O)[O-])cc3CO)CC2)c(CO)c1,-5,-2,0,1,45*
Cc1ccc(NC(=O)c2cnccn2)cc1S(=O)(=O)N1CCCCCC1,.,.,43*,-7,0
Cc1cc(C)n(-c2ccc(C(=O)NCCCN3CCOCC3)cc2)n1,-1,-3,44*,-1,.
C/C(=N\NC(=O)c1cc(-c2ccccc2C)nc2ccccc12)c1cccnc1,-1,8,0,-1,50*
C[C@@H]1CN([C@H](C)CO)C(=O)c2cccc(NC(=O)Nc3ccc4c(c3)OCO4)c2O[C@H]1CN(C)C(=O)Nc1cccc2ccccc12,0,3[16.7 µM],0,1,0
CC(C)NC(=O)Nc1ccc2c(c1)C(=O)N([C@H](C)CO)C[C@H](C)[C@@H](CN(C)C(=O)NC(C)C)OCCCC[C@@H](C)O2,-1,8[16.7 µM],-1,-39,.
C[C@@H](NC(=O)C[C@H]1CC[C@@H](NC(=O)CN2CCOCC2)[C@@H](CO)O1)c1ccccc1,17*,-15[16.7 µM],0,5,0
O=C(O)C1Nc2c(O)cccc2C2C=CCC12 (stereo not given),17*,.,0,-2,.
CNc1ccc2nnc(C(F)(F)C(F)(F)C(F)(F)F)n2n1,2,-4,43*,1,1
C[C@@H]1CN([C@H](C)CO)C(=O)Cc2cc(NC(=O)C3CCCCC3)ccc2O[C@H]1CN(C)Cc1ccc2c(c1)OCO2,4,2[16.7 µM],0,-6,0
CCN1CC(=O)N2[C@H](CO)[C@@H](c3ccc(-c4ccccc4F)cc3)[C@H]2C1,1,.,.,-1,0
O=C(COc1ccc(Cl)cc1)NCc1nnc2c3ccccc3c(-c3ccccc3)nn12,.,1,.,.,.
Nc1nc(-c2ccc(C(=O)O)cc2)cs1,38*,.,0,3,.
O=C1O[C@H](c2ccccc2)[C@H](c2ccccc2)N2[C@H]1[C@@H](C(=O)NC[C@H](O)c1ccccc1)[C@]1(C(=O)Nc3ccc(C#CCCO)cc31)[C@H]2c1ccc(OCCO)cc1,10,.,0,1,.
COc1ccc(S(=O)(=O)Nc2ccc3c(c2)C(=O)N([C@@H](C)CO)C[C@@H](C)[C@@H](CN(C)C(=O)Nc2ccc(F)cc2)OCCCC[C@H](C)O3)cc1,10,5[16.7 µM],-1,12,0
O=C(CCc1nnc(Cc2cccc(C(F)(F)F)c2)o1)NC1CC1,-4,.,0,-4,4
CO[C@H]1CN(C)C(=O)c2cc(NC(=O)c3ccccc3F)ccc2OC[C@H](C)N(CC2CC2)C[C@@H]1C,-1,.,0,8,0
CCOC(=O)Cc1cc(=O)[nH]n(-c2ccccc2)c1=O,.,-3,44*,4,0
CC(=O)Nc1cccc(NC(=O)CS(=O)(=O)c2cn(CC(=O)N3CCOCC3)c3ccccc23)c1,-5,.,43*,2,.
Cn1c(=O)c2[nH]c(CCCCCc3nc4ccccc4[nH]3)nc2n(C)c1=O,.,-7,.,7,0
O=C(COC(=O)Cc1c(F)cccc1Cl)Nc1ccc2[nH]c(=O)[nH]c2c1,15*,-3,0,-5,0
SMILES,SIRT5 block,miR-122 sensor,FGF22 binding,S100A4 inh HTS,E-selectin induc
O=C(NCc1ccccn1)c1cc(-c2ccc(Br)cc2)nc2ccccc12,-2,32,0,-2,-1
CCN(CC)S(=O)(=O)c1cc(NS(=O)(=O)c2ccc(Cl)c(C(=O)O)c2)ccc1C,-11,6,0,2,0
Cc1cc(C)n(-c2ncnc3ccccc23)n1,-3,1,43*,2,7
O=C(CN1C(=O)C2C3CC(C(Br)C3Br)C2C1=O)Nc1ccc(C(=O)O)cc1 (stereo not given),23*,.,0,11,0
C[C@@H]1CN([C@@H](C)CO)C(=O)c2cc(C#CC3CC3)cnc2O[C@H]1CN(C)C(=O)c1ccc(F)cc1,3,2[16.7 µM],0,5,0
Cc1ccc(C(=O)Nc2scc(-c3ccccc3)c2C(=O)O)cc1,0,-2,0,-5,0
O=C(NN=Cc1ccccc1O)C1CC1,.,.,43*,0,0
Cc1cc(Cl)nc(Cl)c1C(=O)N1CCOCC1,22*,0,0,1,4
COc1ccc([C@H]2N[C@]3(CCCN(Cc4cccn4C)C3=O)[C@H]3C(=O)N(C)C(=O)[C@@H]23)cc1,34*,-4,0,-6,0
COc1ccc(S(=O)(=O)Nc2ccc3c(c2)C(=O)N([C@@H](C)CO)C[C@H](C)[C@@H](CN(C)Cc2ccc(C(F)(F)F)cc2)OCCCC[C@H](C)O3)cc1,17*,-2[16.7 µM],0,12,0
CCc1noc(C)c1C(=O)NNC(=O)COc1ccc(C)c(C)c1,-7,.,0,-17,.
COc1ccc(CCCc2n[nH]c(=S)n2C)cc1C,-1,3,0,-2,.
Cc1cccc(NC(=O)CCCSc2nc3ccccc3[nH]2)c1,2,.,43*,0,.
COc1ccc(NC(=O)CN2CCc3ccccc3C2)c(OC)c1,0,.,0,0,0
CN1CCN(C(=O)C[C@H]2C[C@H]3c4cc(NC(=O)C5CCOCC5)ccc4O[C@H]3[C@H](CO)O2)CC1,-4,7[16.7 µM],0,7,0
Cn1cnc2c(N/N=C/c3cccs3)ncnc21,15*,13,0,39,.
C[C@@H]1CCCCO[C@H](CN(C)Cc2ccc3c(c2)OCO3)[C@@H](C)CN([C@@H](C)CO)C(=O)c2cc(NC(=O)C3CCCCC3)ccc2O1,3,-6[16.7 µM],13*,-2,0
C[C@H](CO)N1C[C@H](C)[C@H](CN(C)C(=O)C2CCC2)Oc2ncc(-c3ccccc3F)cc2C1=O,2,51[16.7 µM],0,4,.
COCC(=O)N[C@H]1CC[C@H](CC(=O)NCc2ccccc2OC)O[C@H]1CO,1,.,0,-4,0
Cc1ccccc1NC(=O)COC(=O)c1n[nH]c(=O)c2ccccc12,2,.,0,-2,0
C[C@@H]1CCCCO[C@@H](CN(C)Cc2ccc(C(F)(F)F)cc2)[C@H](C)CN([C@@H](C)CO)C(=O)c2cc(NS(=O)(=O)c3ccc(Cl)cc3)ccc2O1,18*,-11[16.7 µM],0,4,0
CCC(Sc1nc(-c2cccc(OC)c2)c(C#N)c(=O)[nH]1)C(=O)Nc1nnc(C(C)C)s1 (stereo not given),-5,.,2.1*,1,-1
C[C@H]1CN([C@@H](C)CO)C(=O)Cc2cc(NC(=O)Cc3cn(C)c4ccccc34)ccc2O[C@H]1CN(C)Cc1ccc(C(F)(F)F)cc1,4,23[16.7 µM],0,1,258*
C[C@H](CO)N1C[C@H](C)[C@@H](CN(C)Cc2ccc(C(=O)O)cc2)Oc2ccc(NC(=O)Nc3ccc4c(c3)OCO4)cc2CC1=O,0,-2[16.7 µM],0,6,.
